From ChEMBL document CHEMBL3763110, “A potent and selective inhibitor targeting human and murine 12/15-LOX” (Bioorg Med Chem, 2016)

Key:
[1] = target: T1, Polyunsaturated fatty acid lipoxygenase ALOX15 (Homo sapiens, UniProt P16050); test: Inhibition of N-terminal His6-tagged human 12/15-LOX using arachidonic acid as substrate by UV-visible spectrophotometric analysis
T1 sequence (P16050 whole entry): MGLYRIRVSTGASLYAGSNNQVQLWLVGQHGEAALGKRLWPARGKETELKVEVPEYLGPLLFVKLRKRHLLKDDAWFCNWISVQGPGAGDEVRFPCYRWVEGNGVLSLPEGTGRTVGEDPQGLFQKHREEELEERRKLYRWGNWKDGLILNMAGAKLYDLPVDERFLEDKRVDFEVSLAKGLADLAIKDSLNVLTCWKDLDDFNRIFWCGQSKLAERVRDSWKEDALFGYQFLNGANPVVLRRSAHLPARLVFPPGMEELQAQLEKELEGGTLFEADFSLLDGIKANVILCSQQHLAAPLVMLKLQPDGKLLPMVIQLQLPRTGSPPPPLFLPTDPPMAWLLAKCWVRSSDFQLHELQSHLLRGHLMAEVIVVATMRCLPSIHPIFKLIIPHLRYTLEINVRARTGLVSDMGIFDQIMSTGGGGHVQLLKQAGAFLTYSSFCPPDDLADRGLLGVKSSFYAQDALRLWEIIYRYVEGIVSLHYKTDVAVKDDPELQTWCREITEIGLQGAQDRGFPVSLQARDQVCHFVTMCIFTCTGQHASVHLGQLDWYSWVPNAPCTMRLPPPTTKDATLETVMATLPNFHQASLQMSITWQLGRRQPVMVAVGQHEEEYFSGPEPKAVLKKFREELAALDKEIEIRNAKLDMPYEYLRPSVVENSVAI

[2] = target: T2, Polyunsaturated fatty acid 5-lipoxygenase (Homo sapiens, UniProt P09917); test: Inhibition of human 5-LOX using arachidonic acid as substrate by UV-visible spectrophotometric analysis
T2 sequence (P09917 whole entry): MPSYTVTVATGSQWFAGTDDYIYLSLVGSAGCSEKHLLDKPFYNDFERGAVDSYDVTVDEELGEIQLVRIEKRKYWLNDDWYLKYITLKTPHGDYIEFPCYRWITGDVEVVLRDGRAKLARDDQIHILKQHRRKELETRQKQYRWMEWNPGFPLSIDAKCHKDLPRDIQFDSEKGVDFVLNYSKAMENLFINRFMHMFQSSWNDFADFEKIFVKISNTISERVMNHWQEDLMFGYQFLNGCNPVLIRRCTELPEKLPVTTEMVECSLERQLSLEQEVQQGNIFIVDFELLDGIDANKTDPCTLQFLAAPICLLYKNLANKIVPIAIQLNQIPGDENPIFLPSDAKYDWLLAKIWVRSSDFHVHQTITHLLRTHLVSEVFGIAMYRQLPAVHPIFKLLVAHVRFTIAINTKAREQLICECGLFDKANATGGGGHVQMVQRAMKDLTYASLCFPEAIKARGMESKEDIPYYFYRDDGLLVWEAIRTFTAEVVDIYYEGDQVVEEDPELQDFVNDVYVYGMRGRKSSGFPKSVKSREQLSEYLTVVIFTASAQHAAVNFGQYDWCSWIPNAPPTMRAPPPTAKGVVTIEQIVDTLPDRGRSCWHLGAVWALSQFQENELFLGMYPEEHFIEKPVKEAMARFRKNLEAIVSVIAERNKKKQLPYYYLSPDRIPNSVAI

[3] = target: T3, Polyunsaturated fatty acid lipoxygenase ALOX15B (Homo sapiens, UniProt O15296); test: Inhibition of N-terminal His6-tagged human 15-LOX-2 using arachidonic acid as substrate by UV-visible spectrophotometric analysis
T3 sequence (O15296 whole entry): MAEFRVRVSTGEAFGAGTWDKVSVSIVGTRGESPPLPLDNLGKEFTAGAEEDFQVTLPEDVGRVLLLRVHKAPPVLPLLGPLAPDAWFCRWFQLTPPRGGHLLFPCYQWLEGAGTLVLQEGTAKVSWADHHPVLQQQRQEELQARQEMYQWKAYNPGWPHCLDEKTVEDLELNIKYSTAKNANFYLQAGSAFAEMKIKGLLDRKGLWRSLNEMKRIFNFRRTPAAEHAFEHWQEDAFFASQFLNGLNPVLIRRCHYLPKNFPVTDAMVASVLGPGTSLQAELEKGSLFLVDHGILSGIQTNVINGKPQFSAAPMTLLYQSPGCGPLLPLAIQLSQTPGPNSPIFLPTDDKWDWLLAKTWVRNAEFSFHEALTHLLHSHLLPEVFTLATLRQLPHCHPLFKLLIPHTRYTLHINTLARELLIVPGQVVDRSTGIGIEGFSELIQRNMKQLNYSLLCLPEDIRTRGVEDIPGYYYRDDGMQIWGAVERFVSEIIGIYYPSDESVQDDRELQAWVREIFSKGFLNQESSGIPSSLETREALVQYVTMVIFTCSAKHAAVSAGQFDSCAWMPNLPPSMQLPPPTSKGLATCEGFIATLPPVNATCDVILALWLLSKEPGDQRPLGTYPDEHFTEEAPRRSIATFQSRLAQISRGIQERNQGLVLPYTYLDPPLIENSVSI

[4] = target: T4, Polyunsaturated fatty acid lipoxygenase ALOX15 (Homo sapiens) (UniProt P16050)
T4 sequence (whole entry): T1 sequence (P16050 whole entry)

[5] = target: T5, Prostaglandin G/H synthase 2 (Homo sapiens, UniProt P35354); test: Inhibition of human COX-2 by UV-visible spectrophotometric analysis
T5 sequence (P35354 whole entry): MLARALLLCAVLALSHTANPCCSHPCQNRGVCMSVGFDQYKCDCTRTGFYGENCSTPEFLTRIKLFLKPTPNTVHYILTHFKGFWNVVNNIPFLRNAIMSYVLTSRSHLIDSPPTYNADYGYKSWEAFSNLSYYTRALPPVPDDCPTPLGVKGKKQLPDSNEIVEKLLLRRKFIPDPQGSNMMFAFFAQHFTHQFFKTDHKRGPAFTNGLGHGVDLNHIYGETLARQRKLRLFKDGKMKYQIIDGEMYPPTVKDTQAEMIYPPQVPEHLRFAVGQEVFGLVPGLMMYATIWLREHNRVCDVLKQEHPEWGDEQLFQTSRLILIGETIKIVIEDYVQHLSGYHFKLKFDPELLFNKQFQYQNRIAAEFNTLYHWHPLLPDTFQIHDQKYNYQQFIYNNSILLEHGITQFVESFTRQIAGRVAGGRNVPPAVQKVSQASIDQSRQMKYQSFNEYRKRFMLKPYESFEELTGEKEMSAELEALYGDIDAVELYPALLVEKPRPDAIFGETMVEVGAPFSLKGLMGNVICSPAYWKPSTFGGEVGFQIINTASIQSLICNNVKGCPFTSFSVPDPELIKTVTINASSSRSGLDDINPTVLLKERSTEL

[6] = target: T6, Polyunsaturated fatty acid lipoxygenase ALOX15 (Mus musculus) (UniProt P39654); test: Inhibition of glutamate-induced 12/15-LOX-dependent cell death in mouse HT22 cells assessed as increase in cell survival at 5 uM by LDH release assay; assay type: cell-based; settings: HT-22
T6 sequence (whole entry): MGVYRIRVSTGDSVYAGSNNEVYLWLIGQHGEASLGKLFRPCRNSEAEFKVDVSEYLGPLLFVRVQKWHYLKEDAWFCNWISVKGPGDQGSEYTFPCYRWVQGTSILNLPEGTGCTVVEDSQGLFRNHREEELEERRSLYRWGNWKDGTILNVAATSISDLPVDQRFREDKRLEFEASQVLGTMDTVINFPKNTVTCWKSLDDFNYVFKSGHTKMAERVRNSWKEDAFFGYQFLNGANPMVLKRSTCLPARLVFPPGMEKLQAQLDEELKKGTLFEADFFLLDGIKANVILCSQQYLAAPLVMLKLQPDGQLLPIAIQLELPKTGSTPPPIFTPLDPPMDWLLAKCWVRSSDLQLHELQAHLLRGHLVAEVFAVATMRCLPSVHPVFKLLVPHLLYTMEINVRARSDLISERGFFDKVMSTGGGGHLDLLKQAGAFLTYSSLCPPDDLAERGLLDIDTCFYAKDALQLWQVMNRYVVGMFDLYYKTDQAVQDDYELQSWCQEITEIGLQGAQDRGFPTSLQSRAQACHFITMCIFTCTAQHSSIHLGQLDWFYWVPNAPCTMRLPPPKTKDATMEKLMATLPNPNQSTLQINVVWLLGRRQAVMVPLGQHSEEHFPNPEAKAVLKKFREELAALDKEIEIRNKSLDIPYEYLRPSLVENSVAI
In short: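 Mouse HT-22 neuronal cells grown in DMEM with 10% FBS and penicillin/streptomycin. Seeded at 1 × 10^4 cells/well and treated 18h later at ~50–70% confluence. Medium was replaced and 5 mM glutamate added with compound at 5, 10 or 20 μM, or DMSO control (max 0.1% final). LDH measured separately in cell extracts and media; % LDH released to medium calculated after background subtraction.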

[7] = target: T4, Polyunsaturated fatty acid lipoxygenase ALOX15 (Homo sapiens); remark: listed apart in the source
[8] = target: T7, Polyunsaturated fatty acid lipoxygenase ALOX12 (Homo sapiens, UniProt P18054); test: Inhibition of N-terminal His6-tagged human 12-LOX using arachidonic acid as substrate by UV-visible spectrophotometric analysis
T7 sequence (P18054 whole entry): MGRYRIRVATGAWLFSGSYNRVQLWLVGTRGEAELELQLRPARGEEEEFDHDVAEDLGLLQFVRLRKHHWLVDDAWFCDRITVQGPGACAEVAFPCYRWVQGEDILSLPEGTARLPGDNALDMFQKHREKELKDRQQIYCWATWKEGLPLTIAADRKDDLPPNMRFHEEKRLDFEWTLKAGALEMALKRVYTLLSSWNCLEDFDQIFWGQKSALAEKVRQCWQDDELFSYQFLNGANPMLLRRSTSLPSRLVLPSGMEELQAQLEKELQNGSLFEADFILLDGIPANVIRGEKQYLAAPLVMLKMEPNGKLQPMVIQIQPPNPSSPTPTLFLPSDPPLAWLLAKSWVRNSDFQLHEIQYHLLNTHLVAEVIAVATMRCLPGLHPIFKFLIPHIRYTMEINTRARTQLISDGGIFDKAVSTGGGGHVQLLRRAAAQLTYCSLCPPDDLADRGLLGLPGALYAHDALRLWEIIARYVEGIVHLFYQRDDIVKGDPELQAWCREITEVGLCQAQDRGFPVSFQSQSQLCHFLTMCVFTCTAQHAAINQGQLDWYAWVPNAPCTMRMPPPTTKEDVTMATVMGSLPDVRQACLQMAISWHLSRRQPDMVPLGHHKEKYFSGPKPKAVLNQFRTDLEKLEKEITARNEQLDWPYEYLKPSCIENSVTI

Row | SMILES | IC50 [1] | Survival [6] | other results
1 | Cc1ccc(O)c(-c2cc(-c3ccccc3C)[nH]n2)c1 | 3.4 µM | 20% | IC50 [2]: > 100 µM; IC50 [3]: > 50 µM; Kic [4]: 1 µM; IC50 [5]: > 100 µM; Kiuc [7]: 6 µM; IC50 [8]: > 50 µM
2 | Cc1ccccc1-c1cc(-c2ccccc2O)[nH]n1 | – | 76% | –
3 | COc1ccc(O)c(-c2cc(-c3cccc(Br)c3)[nH]n2)c1 | 7 µM | 70% | –
4 | Cc1ccc(-c2cc(-c3ccccc3C)[nH]n2)c(O)c1 | 10 µM | 71% | –
5 | COc1ccc(-c2cc(-c3ccccc3O)[nH]n2)cc1 | 10 µM | 7% | –
6 | Oc1ccccc1-c1cc(-c2ccco2)[nH]n1 | 7 µM | 34% | –
7 | COc1ccc(-c2cc(-c3cc(OC)ccc3O)[nH]n2)cc1 | 6 µM | 96% | –
8 | COc1ccc(O)c(-c2cc(-c3ccc(F)cc3)[nH]n2)c1 | 11 µM | 78% | –
9 | COc1ccc(O)c(-c2cc(-c3ccccc3Cl)[nH]n2)c1 | – | 83% | –
10 | Cc1ccc(O)c(-c2cc(-c3cccc(F)c3)[nH]n2)c1 | 10 µM | 49% | –
11 | Cc1ccc(O)c(-c2cc(-c3cccc(Br)c3)[nH]n2)c1 | 9.1 µM | 18% | –

Further lines, with some results ahead:

Row | IC50 [1] | SMILES | Survival [6] | other results
12 | > 50 µM | COc1ccc(C(=O)c2c[nH]nc2-c2cc(C)ccc2O)cc1 | – | –
13 | > 50 µM | Oc1ccc(Br)cc1-c1cc(-c2ccccc2)[nH]n1 | – | –
14 | > 50 µM | Cc1ccc(O)c(-c2cc(C(=O)NCc3ccccc3)[nH]n2)c1 | – | –
15 | > 50 µM | c1ccc(-c2cc(-c3ccccc3)[nH]n2)cc1 | – | –
16 | 7 µM | Cc1ccccc1-c1cc(-c2ccccc2O)n[nH]1 | – | –
17 | > 50 µM | Cc1ccc(-c2cc(-c3ccc(C)cc3O)[nH]n2)cc1 | – | –
18 | 4 µM | Oc1ccccc1-c1cc(-c2ccccc2Cl)[nH]n1 | – | –
19 | > 50 µM | Oc1ccc(Br)cc1-c1cc(-c2ccccc2Cl)[nH]n1 | – | –
20 | 6.6 µM | COc1ccc(O)c(-c2cc(-c3ccccc3Cl)n[nH]2)c1 | – | –
21 | > 50 µM | COc1ccc(-c2cc(-c3ccc(C)cc3)[nH]n2)c(O)c1 | – | –
22 | > 50 µM | Oc1ccccc1-c1cc[nH]n1 | – | –
23 | > 50 µM | Oc1ccc(Cl)cc1-c1cc(-c2ccccc2Cl)[nH]n1 | – | –
